According to ChEMBL document CHEMBL4725245, “The synthesis and biological evaluation of nucleobases/tetrazole hybrid compounds: A new class of phosphodiesterase type 3 (PDE3) inhibitors” (Bioorg Med Chem, 2020):

Columns and labels:
HeLa = test: Antiproliferative activity against human HeLa cells assessed as reduction in cell viability after 24 hrs by MTT assay; type: functional, cell-based
Summary of the method: (§1)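 Cells held in DMEM with 10% heat-inactivated FBS, penicillin and streptomycin at 37 °C, 5% CO2. HeLa seeded at 5000 cells/well or MCF-7 at 10,000 cells/well, grown overnight, then exposed to compounds at 0.0–200.0 µM (two-fold steps) for 24 h. MTT 0.5 mg/mL for 4 h at 37 °C, formazan dissolved in DMSO, absorbance read at 545 nm with 630 nm reference.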

MCF7 = test: Antiproliferative activity against human MCF7 cells assessed as growth inhibition after 24 hrs by MTT assay; type: functional, cell-based; details: MCF7, 24 h; summary of the method: as §1
[1] = molecular target: cGMP-inhibited 3',5'-cyclic phosphodiesterase 3A (Homo sapiens, UniProt Q14432); test: Inhibition of human PDE3A expressed in Sf9 cells using cAMP as substrate after 60 mins by IMAP TR-FRET assay
cGMP-inhibited 3',5'-cyclic phosphodiesterase 3A, sequence (Q14432 whole entry): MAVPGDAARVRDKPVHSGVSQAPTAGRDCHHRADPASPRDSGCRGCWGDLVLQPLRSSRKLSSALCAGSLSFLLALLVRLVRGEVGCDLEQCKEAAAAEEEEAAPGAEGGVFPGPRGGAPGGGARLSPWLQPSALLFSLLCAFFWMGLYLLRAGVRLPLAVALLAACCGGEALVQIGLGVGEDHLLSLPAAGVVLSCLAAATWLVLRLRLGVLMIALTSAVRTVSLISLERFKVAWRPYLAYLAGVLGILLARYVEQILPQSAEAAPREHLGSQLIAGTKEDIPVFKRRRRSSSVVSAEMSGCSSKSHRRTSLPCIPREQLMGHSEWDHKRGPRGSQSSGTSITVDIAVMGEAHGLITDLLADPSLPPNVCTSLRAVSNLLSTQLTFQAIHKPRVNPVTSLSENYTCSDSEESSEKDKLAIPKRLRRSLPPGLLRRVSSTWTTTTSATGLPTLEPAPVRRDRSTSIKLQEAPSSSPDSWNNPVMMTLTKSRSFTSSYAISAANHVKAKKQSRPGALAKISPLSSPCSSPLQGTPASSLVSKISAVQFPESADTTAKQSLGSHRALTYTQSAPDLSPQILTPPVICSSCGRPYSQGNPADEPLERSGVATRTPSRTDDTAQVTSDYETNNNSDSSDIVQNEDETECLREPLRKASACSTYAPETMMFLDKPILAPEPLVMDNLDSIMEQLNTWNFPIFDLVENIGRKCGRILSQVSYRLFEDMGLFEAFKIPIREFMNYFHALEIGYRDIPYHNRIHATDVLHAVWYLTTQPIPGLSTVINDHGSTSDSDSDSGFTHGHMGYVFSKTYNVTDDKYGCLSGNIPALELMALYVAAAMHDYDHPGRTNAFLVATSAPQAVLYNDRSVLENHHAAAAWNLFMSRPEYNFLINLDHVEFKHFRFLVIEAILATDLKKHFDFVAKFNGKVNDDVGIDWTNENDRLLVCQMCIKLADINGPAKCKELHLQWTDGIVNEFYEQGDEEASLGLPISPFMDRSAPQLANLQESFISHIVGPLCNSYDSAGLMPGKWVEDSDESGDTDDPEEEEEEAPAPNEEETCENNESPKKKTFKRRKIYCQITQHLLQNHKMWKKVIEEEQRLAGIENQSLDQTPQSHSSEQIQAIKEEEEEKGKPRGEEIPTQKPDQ

Compound	IC50 (HeLa)	IC50 (MCF7)	IC50 [1]
O=c1ccnc(SCCCOc2ccc(-c3nnn[nH]3)cc2)[nH]1	57.7 µM	80.7 µM	–
Cn1cnc2c1c(=O)n(CCCOc1ccc(-c3nnn[nH]3)cc1)c(=O)n2C	61.1 µM	73.3 µM	–
O=c1ccnc(SCCCCOc2ccc(-c3nnn[nH]3)cc2)[nH]1	50.6 µM	68.4 µM	0.00513 µM
Cn1c(=O)c2c(ncn2CCCOc2ccc(-c3nnn[nH]3)cc2)n(C)c1=O	55.3 µM	74.7 µM	0.00583 µM
O=c1ccn(CCCOc2ccc(-c3nnn[nH]3)cc2)c(=O)[nH]1	38.9 µM	54 µM	–
O=c1ccn(CCCCOc2ccc(-c3nnn[nH]3)cc2)c(=O)[nH]1	25.6 µM	35.8 µM	–
O=c1cnn(CCCOc2ccc(-c3nnn[nH]3)cc2)c(=O)[nH]1	49.3 µM	65.6 µM	–
O=C1CCc2cc(OCCCCc3nnnn3C3CCCCC3)ccc2N1 [CILOSTAZOL]	–	–	0.00389 µM

Next, values leading:

IC50 (HeLa)	IC50 (MCF7)	IC50 [1]	Compound
18.4 µM	25.7 µM	–	Nc1nc2c(ncn2CCCOc2ccc(-c3nnn[nH]3)cc2)c(=O)[nH]1
68 µM	90.5 µM	–	Nc1nc2c(ncn2CCCCOc2ccc(-c3nnn[nH]3)cc2)c(=O)[nH]1
21.1 µM	29.4 µM	–	Nc1ncnc2c1ncn2CCCOc1ccc(-c2nnn[nH]2)cc1
63.3 µM	76 µM	–	O=c1cnn(CCCCOc2ccc(-c3nnn[nH]3)cc2)c(=O)[nH]1
59.9 µM	73.7 µM	–	Cn1cnc2c1c(=O)n(CCCCOc1ccc(-c3nnn[nH]3)cc1)c(=O)n2C
45.1 µM	59.5 µM	–	Cn1c(=O)c2c(ncn2CCCCOc2ccc(-c3nnn[nH]3)cc2)n(C)c1=O
38.4 µM	54.5 µM	0.00391 µM	Nc1ncnc2c1ncn2CCCCOc1ccc(-c2nnn[nH]2)cc1
27.9 µM	49.2 µM	–	CN(Cc1cnc2nc(N)nc(N)c2n1)c1ccc(C(=O)N[C@@H](CCC(=O)O)C(=O)O)cc1 [METHOTREXATE]
